Common to all, as to format: functional, cell-based
The subject of assay [1] is TGBC11TKB. As to the kind of experiment: Antiproliferative activity against human TGBC11TKB cells after 3 days by alamar blue assay. The note with it: 72 h. The method in brief: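 TGBC11TKB, a lymph-node-metastasized gastric cancer line, was grown in DMEM with 5% FBS. 2×10^3 cells per well were plated, grown 24 h, then given medium with serial dilutions (final DMSO ≤0.4%) for 3 days. alamar Blue was then added for 6 h. Read-out was blank-corrected A570−A595 as % of untreated control, in triplicate.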
(In general: Alamar Blue is a resazurin reagent that responds to reducing activity.)

Assay [2] relates to CCRF-HSB-2. The assay can be described thus: Antiproliferative activity against human CCRF-HSB-2 cells after 3 days by alamar blue assay. The conditions noted are these: CCRF-HSB-2, 72 h. In outline: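 Suspension line maintained in RPMI1640 with 10% FBS. 10⁴ cells per well were preincubated 24 h, then mixed with an equal volume of serially diluted samples (DMSO up to 0.4%) and exposed for 3 days. Staining was alamar Blue for 24 h. Growth was expressed as % of untreated control from blank-subtracted A570−A595. Triplicate points.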

The subject of assay [3] is B16. As to the kind of experiment: Antiproliferative activity against mouse B16 cells after 3 days by alamar blue assay. The conditions noted are these: B16, 72 h. The method in brief: (§1)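 Cells kept in DMEM with 10% heat-inactivated FBS. 2×10^3 cells per well were grown 24 h, then an equal volume of medium with serial sample dilutions was added (DMSO ≤0.4%). After 3 days, alamar Blue was added for 6 h. Proliferation was taken as blank-corrected (A570−A595) as % of untreated growth control. Triplicates.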

Assay [4] deals with A549. As to the kind of experiment: Antiproliferative activity against human A549 cells after 3 days by alamar blue assay. The conditions noted are these: A549, 72 h. The method in brief: as §1

A word on the IC50: it is the point on the concentration scale where inhibition reaches its midpoint. As to `Cn1c2c(O)cccc2c(=O)c2c(O)cc3c(c21)C=CC(C)(C)O3`, the IC50 was 16.2 µM in assay [1], 23.6 µM in assay [2], over 40 µM in assay [3] and over 40 µM in assay [4].
As for `CC(C)=CCc1c2c(c3c(c1O)c(=O)c1ccccc1n3C)C=CC(C)(C)O2`, the 50% inhibitory concentration (IC50) in assay [1], in assay [2], in assay [3] and in assay [4] was over 40 µM in each case.
`CC(C)=CCc1c2c(c3c(c1O)c(=O)c1cccc(O)c1n3C)C=CC(C)(C)O2`: the IC50 in assay [1] was 2.13 µM; in assay [2] it was 5.41 µM; in assay [3] it was 8.04 µM; in assay [4] it was 9.37 µM.
Consider `CC1(C)C=Cc2c(cc(O)c3c(=O)c4ccccc4[nH]c23)O1`, for which the 50% inhibitory concentration (IC50) amounted to 2.07 µM in assay [1], 3.1 µM in assay [2], 5.05 µM in assay [3] and 6.37 µM in assay [4].
As for `COc1cc2c(c3[nH]c4ccccc4c(=O)c13)C=CC(C)(C)O2`, the 50% inhibitory concentration (IC50) in assay [1], in assay [2], in assay [3] and in assay [4] was over 40 µM in each case.
On to `CC(C)=CCc1c2c(c3[nH]c4c(O)cccc4c(=O)c3c1O)C=CC(C)(C)O2` [ATALAPHYLLININE], for which the concentration for half-maximal inhibition (IC50) in assay [1] turned out to be 1.43 µM; in assay [2], 2.5 µM; in assay [3], 4.63 µM; in assay [4], 6.26 µM.
As for `CC1(C)C=Cc2c(cc(O)c3c(=O)c4cccc(O)c4[nH]c23)O1` [ATOLAPHYLLIDINE], the IC50 in assay [1] came out at 2.83 µM; in assay [2], 4.65 µM; in assay [3] it was 5.58 µM; in assay [4], 6.98 µM.
For `COc1cc(O)c2c(=O)c3ccc(O)c(OC)c3n(C)c2c1` [CITPRESSINE II], the half-inhibitory concentration (IC50) in assay [1], in assay [2], in assay [3] and in assay [4] was over 40 µM each time.
Take `COc1ccc2c(=O)c3c(O)cc4c(c3n(C)c2c1OC)C=CC(C)(C)O4` [CITRACRIDONE II]: the concentration for half-maximal inhibition (IC50) in assay [1], in assay [2], in assay [3] and in assay [4] was over 40 µM in each case.
As for `COc1c(O)ccc2c(=O)c3c(O)cc4c(c3n(C)c12)C=CC(C)(C)O4` [CITRACRIDONE I], the IC50 in assay [1], in assay [2], in assay [3] and in assay [4] was over 40 µM throughout.
`COc1cc(O)c2c(=O)c3cccc(O)c3n(C)c2c1OC` [CITRUSININE-I]: the half-inhibitory concentration (IC50) in assay [1], in assay [2], in assay [3] and in assay [4] was over 40 µM in each case.
As to `CC(C)=CCc1c(O)cc(O)c2c(=O)c3ccccc3n(C)c12` [GLYCOCITRINE II], the half-inhibitory concentration (IC50) in assay [1], in assay [2], in assay [3] and in assay [4] was over 40 µM in each case.
On to `COc1cc(O)c2c(=O)c3cccc(O)c3n(C)c2c1CC=C(C)C` [GLYCOCITRINE I], for which the IC50 in assay [1], in assay [2], in assay [3] and in assay [4] was over 40 µM in each case.
Take `COc1cc(O)c2c(=O)c3ccc(OC)c(O)c3n(C)c2c1` [GRANDISINE I]: the IC50 in assay [1] is 19.3 µM; in assay [2], 29.2 µM; in assay [3], over 40 µM; in assay [4] it was 24.4 µM.
For `Cn1c2ccccc2c(=O)c2c(O)cc3c(c21)C=CC(C)(C)O3` [NORACRONYCINE], the IC50 in assay [1], in assay [2], in assay [3] and in assay [4] was over 40 µM each time.

Values taken from ChEMBL document CHEMBL1141824, “The antiproliferative effect of acridone alkaloids on several cancer cell lines” (J Nat Prod, 1999).
